For this series, the system named is MS2 coat protein. The experiment in a line: apparent Kd, MS2 coat protein; higher = weaker binding; RNA-MaP array; FMN 200 µM where present. The method, boiled down: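 Each design was made on Illumina sequencing-chip clusters by stalled E. coli RNA polymerase and titrated with SNAP-549-labelled MS2 coat protein from 0.7 or 1.5 nM, doubling to 3 µM, in the absence and then the presence of constant ligand. The buffer was 100 mM Tris-HCl pH 7.5, 80 mM KCl, 4 mM MgCl2, BSA, DTT, yeast tRNA and Tween-20. The apparent Kd is the median of filtered per-cluster fits of binding curves, with green signal normalised to red-channel RNA signal and control-cluster median Fmax.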

Where [1] appears, read: designed as: OFF switch for flavin mononucleotide, no ligand.
[2] abbreviates: ligand present: flavin mononucleotide, designed as: OFF switch for flavin mononucleotide.
The mark [3] stands for this setting: designed as: ON switch for flavin mononucleotide, no ligand.
The mark [4] stands for this setting: ligand present: flavin mononucleotide, designed as: ON switch for flavin mononucleotide.

The apparent Kd is a dissociation constant that holds for the conditions of the assay. For “CAGGUAGACUGAGGAUAUACAAAAGACCUAGUCUAUCUAGGUCAACUCACAUGAGGAUCACCCAUGUAGAAGGCAGUCUGCCUG”, the “apparent Kd” value reads like this: under setting [1], 19.3 nM; under setting [2], 70.9 nM.

Take “AUUUUUUGUCAUGUACAUGAGGAACAUGAGGAUCACCCAUGUAGAAGGAAUUUUUUUAAGUUUAGUUAGGAUAUACAUAUAUUU”: the “apparent Kd” value worked out at 53.9 nM under setting [1] and 30 nM under setting [2].

“AGUGCCUCGAGAGGAUAUAACAUGAGGAUCACCCAUGUAACAGAGGUGGAAACACCUCUGAAAUGUUAGAAGGCUCGAGGCACA”: the “apparent Kd” value under setting [1] stood at 40.7 nM and the “apparent Kd” value under setting [2] worked out at 53.2 nM.

As for “AGGGAGUGAGGAUAUACGAAAUAAAAAGAAGGAAAAAAAGAGUAGAAGGCACAUGAGGAUCACCCAUGUGAGAA”, the “apparent Kd” value turned out to be 22 nM under setting [1] and 19.5 nM under setting [2].

As for “ACAUAGCGAGGAUAUACAUGAGGAUCACCCAUGUGGUGGCGGUUACGGUAGGACUAGUGUAGAAGGUGCCAUGG”, the “apparent Kd” value under setting [1] amounted to 418 nM and the “apparent Kd” value under setting [2] is 424 nM.

Regarding “CGGUCAUGAGGAUAUCGAGGUUAGUACAUGAGGAUCACCCAUGUUAUCCAGGUGUCGGUUCGAGAAGGCAUGUCCG”, the “apparent Kd” value runs as follows: under setting [1], 461 nM; under setting [2], 753 nM.

On to “UGUGUAACGGAGGAUAUAGGACUUCAACGAAGACUAGAAGGCCGAACAUGAGGAUCACCCAUGUGGUCCUCCGU”, for which the “apparent Kd” value runs as follows: under setting [1], 11.9 nM; under setting [2], 14.9 nM.

In the case of “AACAACUCUGUGAGGAUAUGCAAUUGUUGAUCAAGGCAGAAGGCACAUGAGGAUCACCCAUGUUCCUACAAGGG”, the “apparent Kd” value under setting [1] was 47.3 nM and the “apparent Kd” value under setting [2] was 110 nM.

Consider “AGAGUUUCGUUGUGACCCAUUCACAUGAGGAUCACCCAUGUAGAGGAUAUAAGUCACCACGGUACUUAGAAGGCUGCAGGUGUG”, for which the “apparent Kd” value was determined as 6.83 nM under setting [1] and 12.5 nM under setting [2].

Regarding “CGCCUCAGUUCAGGAUAUGUAUGGGUCUAACGAACAGAAGGGAACAUGAGGAUCACCCAUGUAAAUAGGGCCAAAGGCUUGAUA”, the “apparent Kd” value reads like this: under setting [1], 35.8 nM; under setting [2], 208 nM.

For the sequence “CCAAUGUAAGGAUAUGACAAUGGUAUCUUCGGAUACCAUUGUCAGAAGGUACAUGAGGAUCACCCAUGUAUAAA”, the “apparent Kd” value was determined as 18.7 nM under setting [1] and 41.1 nM under setting [2].

As for “GCUGCAUAGGCAGGAUAUGCAAAAGCAGAUGCAAAGCAUCUGCAAUAAACAUGAGGAUCACCCAUGUAGAAGGGCCUGUGCAGU”, the “apparent Kd” value reads like this: under setting [1], 20.8 nM; under setting [2], 19.4 nM.

On to “GUCAGCUCGUGAGGAUAUACAACACUGCUUCGGCAGUGUAUUAAGGUCACAUGAGGAUCACCCAUGUAGAAGGCACGAGCUGAU”, for which the “apparent Kd” value reads like this: under setting [1], 8.12 nM; under setting [2], 105 nM.

In the case of “UUUUUGAAGCUUCGUUAAUACAGUUAGGAUAUGAGAGACAUGAGGAUCACCCAUGUGCAUGUUGAUUAGAAGGAACAACUAUCU”, the “apparent Kd” value reads like this: under setting [1], 20.1 nM; under setting [2], 17.4 nM.

Regarding “AAUGCCAAUGAAGGAUAUACAAACAUGAGGAUCACCCAUGUGUCUUUCGUGUAACUGGAAUUCGGGUAGAAGGUCAUUGACAUA”, the “apparent Kd” value by setting is: under setting [1], 34.5 nM; under setting [2], 26.9 nM.

Consider “GCAGGCUUCGAGAAGGACAUGAGGAUCACCCAUGUGCGUGUGAAGCAGCCGUGAGGCUGCAUCAUGUAGGAUAUCGGAGUCUGU”, for which the “apparent Kd” value by setting is: under setting [1], 77.8 nM; under setting [2], 650 nM.

Take “CGCUAUGACAUAGGAUAUUGAUACAUGAGGAUCACCCAUGUCAACCAUGAAGCUCGAUUUGUUGACAAGAAGGAUGUGGUAGCG”: the “apparent Kd” value under setting [3] was determined as 165 nM and the “apparent Kd” value under setting [4] was determined as 44.7 nM.

“UUUUCUUUUGUGAGGAUAUACUUCUUUUUUUUUUUGUAGAAGGCACAUGAGGAUCACCCAUGUUUUCUUUUCUG”: the “apparent Kd” value reads like this: under setting [1], 18.9 nM; under setting [2], 21.8 nM.

As for “UCCUUGUCCUGAGGAUAUCCGCGGUUCCCAAAAGGAGAAGGCAGGACAUGAGGAUCACCCAUGUACCCAGAGAACGUGCAGAGU”, the “apparent Kd” value was 19.2 nM under setting [1] and 129 nM under setting [2].

Consider “CGGUGACGUGUAGGAUAUGGCGAUGGGUUUUGGCCAGAAGGACAUGAGGAUCACCCAUGUGGUAGAGGGCUGGCGGCUGCCCGU”, for which the “apparent Kd” value runs as follows: under setting [1], 13.6 nM; under setting [2], 57.5 nM.

Regarding “UUCGUGCAGCUUUGCUGUACGCGUACAUGAGGAUCACCCAUGUAGGAUAUGGUAGGCUUUGUUUACUAGAAGGAUAGUGUGAUC”, the “apparent Kd” value stood at 140 nM under setting [1] and 45.8 nM under setting [2].

For “CCAGAGAUAUGAGGAUAUCGAGUGGAUAACACUCGAGAAGGCAUGUGAAAACAUGAGGAUCACCCAUGUAUGAUCUACUCUGGA”, the “apparent Kd” value turned out to be 50.6 nM under setting [3] and 23.8 nM under setting [4].

Take “GGAUGUCAAAGACAUCCAAUUCGAACAUGAGGAUCACCCAUGUAGGAUAUGCUACUCAAAGAGUAGCAGAAGGACAUGUGCUUU”: the “apparent Kd” value is 36.6 nM under setting [1] and 183 nM under setting [2].

In the case of “AGAAACUACGAGAAGGACAUGUGGUCCUUCUAAAACAUGAGGAUCACCCAUGUAGGAUAUCGUAGUUUCAGGAUCGUGAGAUCA”, the “apparent Kd” value reads like this: under setting [1], 35.5 nM; under setting [2], 7.27 nM.

As to “CAAUUUAUAACAGGAUAUACAAUACAAUGAUUAGUAGAAGGGUUUAAUACAUGAGGAUCACCCAUGUCAUGUGUCAUAAUAACC”, the “apparent Kd” value under setting [1] came out at 34.3 nM and the “apparent Kd” value under setting [2] came out at 24.9 nM.

In the case of “GUUCUUCCUGUGAGGAUAUCCAUGUGUCGGUUUAUGGAGAAGGUACAUGAGGAUCACCCAUGUCACCCGCGUUA”, the “apparent Kd” value is 14 nM under setting [1] and 18.8 nM under setting [2].

Take “CGGCAUCAUGUAGGAUAUGCGUGGCGAAGCUAUGCAGAAGGACAUGAGGAUCACCCAUGUCUUACCUAGCGUACUAGGUUGCCG”: the “apparent Kd” value reads like this: under setting [1], 6.37 nM; under setting [2], 16.1 nM.

Take “AAGAGUGCAGGAUAUACUUGGUAGGGCGGGUGGAUGGUUUGACAUGAGGAUCACCCAUGUAGAAGGGCAGAGAG”: the “apparent Kd” value by setting is: under setting [1], 38.7 nM; under setting [2], 27.6 nM.

As for “GAGUGACAUGAGGAUCACCCAUGUGAGGAUAUCGGACGGACCUAGUUAACUUCCGCCGCGAGAAGGCACAUCGG”, the “apparent Kd” value reads like this: under setting [1], 98.7 nM; under setting [2], 33.8 nM.

For the sequence “CACGGCAUCGGAGGAUAUACAUGAGGAUCACCCAUGUGGGUUGUACGCCGUGUAGAAGGCCGAGACCACCUUCUAGCUGGGAAG”, the “apparent Kd” value under setting [1] came to 11.7 nM and the “apparent Kd” value under setting [2] amounted to 33.1 nM.

With “AAAUAAAACGAUCGGCGAUCCAUACAUGAGGAUCACCCAUGUAGAAGGCACUCUACAAAGUAGAGUGAGGAUAUACGAGAUCGA”, the “apparent Kd” value is 7.13 nM under setting [1] and 95.5 nM under setting [2].

Regarding “UAGGACUUCGUAGGAUAUGUAUUUGAUUUCUACAUGAGGAUCACCCAUGUUUGCAUUUUUUUUUGACAGAAGGACGUGGUCGAA”, the “apparent Kd” value by setting is: under setting [3], 30.3 nM; under setting [4], 17.3 nM.

As to “GGGCUCGGAGGAUAUACAUGAGGAUCACCCAUGUAGGGCUCGGGUAUUCUCGGGCUCUGUAGAAGGUCGGGCUC”, the “apparent Kd” value under setting [1] came to 20.3 nM and the “apparent Kd” value under setting [2] was determined as 23.3 nM.

As to “GUUAUUAACAAGAAGGCAUACAUGAGGAUCACCCAUGUUCUACAUGGAUAAUGAGGAUAUUGCUAAUACAUGAGGAUCACCCAG”, the “apparent Kd” value came out at 72 nM under setting [1] and 66.9 nM under setting [2].

For “UUGGACGUCGUAGGAUAUGUAGGAUAUUCCUACAUGAGGAUCACCCAUGUUGACAUGGAAGAAGGACAGAAGGACGCUGUCCAU”, the “apparent Kd” value is, setting by setting: under setting [3], 576 nM; under setting [4], 8.85 nM.

For “GAUUCGCGUGAGAAGGACAUGAGGAUCACCCAUGUAGGAUAUCACGGUCCGUAGAGGAUUUCAAACCGUACUGGGUCAUAGUGU”, the “apparent Kd” value by setting is: under setting [3], 14.4 nM; under setting [4], 6.56 nM.

As for “AACCUAAAACAGAAGGCCAAAUACAUGAGGAUCACCCAUGUCGAAUCAUGGAGGAUAUGUUAUUAAUUACUCGCAGAUGAGUGC”, the “apparent Kd” value under setting [3] was found to be 70 nM and the “apparent Kd” value under setting [4] was 7.49 nM.

As for “CCAGACGUAGGAUAUACAUUUGGGUAAUCCCGCGGAAAGAUACAUGAGGAUCACCCAUGUAGAAGGGCGGUAAA”, the “apparent Kd” value reads like this: under setting [1], 31.1 nM; under setting [2], 21.1 nM.

Regarding “ACAUUGUUAGGAUAUGCUGCUCGUCACUUGCGUGAUGAGUAGCAGAAGGAACAUGAGGAUCACCCAUGUAAAAA”, the “apparent Kd” value amounted to 33.1 nM under setting [1] and 44.3 nM under setting [2].

In the case of “GGCAUAAUGUAGGAUAUCGUAUUGGAAACAAUACGAGAAGGGCAAACAUGAGGAUCACCCAUGUUCCUUAAGCC”, the “apparent Kd” value was determined as 18.5 nM under setting [1] and 19 nM under setting [2].

On to “AAUGGCGUCCAAGGAUAUCCUGACCGUUAACAUGAGGAUCACCCAUGUUGCCUAAAGGCGGCAUAGGAGAAGGUGGUACUCUGU”, for which the “apparent Kd” value runs as follows: under setting [3], 73.3 nM; under setting [4], 124 nM.

Turning to “AAUUGACACGUAGGAUAUCGCUCUUAAUUAACACGAGAAGGACGUACAUGAGGAUCACCCAUGUUAAAUGGUGUAGAUUAGUUG”, the “apparent Kd” value is, setting by setting: under setting [1], 219 nM; under setting [2], 599 nM.

Consider “UGGUGAAGUGUAGGAUAUGGAGGUGGGUUUUGGCCAGAAGGACAUGAGGAUCACCCAUGUGGUAGAGGGUUGGUGGUGGCUCGU”, for which the “apparent Kd” value came out at 23.9 nM under setting [1] and 21.4 nM under setting [2].

Turning to “GCAGCGUCUGCAGGAUAUCAGCACGUGUAGUGCUGAGAAGGGCACAUGAGGAUCACCCAUGUGAUCAAUUAAUAGACAUGCUGC”, the “apparent Kd” value was 6.98 nM under setting [1] and 15.5 nM under setting [2].

Turning to “GGACAGCGAGGAUAUACGUGUACGUUAUCCUCUAUGGGUCAACAUGAGGAUCACCCAUGUAGAAGGCGCAUAAU”, the “apparent Kd” value is, setting by setting: under setting [1], 19.4 nM; under setting [2], 28.1 nM.

With “GUUUUCGCGUGAGGAUAUGCUCGCAUUUCAAGAGCAGAAGGUAUGUCUAUAGACAUGAGGAUCACCCAUGUAUUUAUCAUUGAA”, the “apparent Kd” value is, setting by setting: under setting [3], 226 nM; under setting [4], 160 nM.

Regarding “AAUCCACAUGAGGAUCACCCAUGUGAGGAUAUCGUGCAGAAAAAAAAAAAAAACUGCACGAGAAGGCACAUGGA”, the “apparent Kd” value stood at 160 nM under setting [1] and 69.1 nM under setting [2].

For “UUUUUGUCAGGAUAUCCACCCACCACCUUCGGGUGGUGGGUGGAGAAGGGACAUGAGGAUCACCCAUGUAGUUU”, the “apparent Kd” value under setting [1] stood at 74.6 nM and the “apparent Kd” value under setting [2] turned out to be 221 nM.

The values above are taken from the EternaBench riboswitch data.
